ChEMBL document CHEMBL3352068 (Bioorg Med Chem, 2014)

How the values were obtained:
Carbonic anhydrase 9 = Carbonic anhydrase 9 (Homo sapiens, UniProt Q16790); experiment: Inhibition of human recombinant carbonic anhydrase 9 pre-incubated for 15 mins by stopped-flow CO2 hydration assay
Method in brief: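 Recombinant human enzyme, produced in-house. CO2 1.7–17 mM. Initial rates taken over 10-100 s from at least six traces, with the uncatalysed rate subtracted. Inhibitor diluted in water from 0.1 mM stock down to 0.01 nM, preincubated with enzyme at room temperature. Three determinations.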

Carbonic anhydrase 2 = Carbonic anhydrase 2 (Homo sapiens, UniProt P00918); experiment: Inhibition of human recombinant carbonic anhydrase 2 pre-incubated for 15 mins by stopped-flow CO2 hydration assay

Compound: COc1ccc(/C=C/C(=O)C[C@@H]2O[C@H](COC(C)=O)[C@H](OC(C)=O)[C@H](OC(C)=O)[C@H]2OC(C)=O)cc1OC
- Ki (Carbonic anhydrase 9): 773 nM

Compound: COc1cccc(/C=C/C(=O)C[C@@H]2O[C@H](CO)[C@H](O)[C@H](O)[C@H]2O)c1
- Ki (Carbonic anhydrase 9): 3860 nM
- Ki (Carbonic anhydrase 2): > 50000 nM

Compound: COc1cccc(/C=C/C(=O)C[C@@H]2O[C@H](CO)[C@@H](O)[C@H](O)[C@H]2O)c1
- Ki (Carbonic anhydrase 9): 615 nM
- Ki (Carbonic anhydrase 2): > 50000 nM

Compound: COc1ccc(/C=C/C(=O)C[C@@H]2O[C@H](COC(C)=O)[C@@H](OC(C)=O)[C@H](OC(C)=O)[C@H]2OC(C)=O)cc1OC
- Ki (Carbonic anhydrase 9): 753 nM

Compound: COc1ccc2cc(/C=C/C(=O)C[C@@H]3O[C@H](CO)[C@@H](O)[C@H](O)[C@H]3O)ccc2c1
- Ki (Carbonic anhydrase 9): 462 nM
- Ki (Carbonic anhydrase 2): > 50000 nM

Compound: COc1cccc(/C=C/C(=O)C[C@@H]2O[C@H](COC(C)=O)[C@H](OC(C)=O)[C@H](OC(C)=O)[C@H]2OC(C)=O)c1
- Ki (Carbonic anhydrase 9): 93 nM

Compound: COc1ccc(/C=C/C(=O)C[C@@H]2O[C@H](CO)[C@@H](O)[C@H](O)[C@H]2O)cc1OC
- Ki (Carbonic anhydrase 9): 840 nM

Compound: COc1ccc(/C=C/C(=O)C[C@@H]2O[C@H](CO)[C@H](O)[C@H](O)[C@H]2O)cc1OC
- Ki (Carbonic anhydrase 9): 936 nM

Compound: COc1cccc(/C=C/C(=O)C[C@@H]2O[C@H](COC(C)=O)[C@@H](OC(C)=O)[C@H](OC(C)=O)[C@H]2OC(C)=O)c1
- Ki (Carbonic anhydrase 9): 779 nM

Compound: COc1ccc2cc(/C=C/C(=O)C[C@@H]3O[C@H](CO)[C@H](O)[C@H](O)[C@H]3O)ccc2c1
- Ki (Carbonic anhydrase 9): 485 nM
- Ki (Carbonic anhydrase 2): > 50000 nM
